In brackets after ≈: the same amount, converted by molar mass.
What was measured:
Type in all cases: functional
[1] = system: Candida albicans; test: Antifungal activity against Candida albicans MTCC 277 after 48 hrs by agar cup plate method
Method in brief: (§1)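 Agar cup plate diffusion with compounds dissolved in DMSO. Bacteria (B. subtilis, E. coli) were grown on Mueller Hinton agar at 37 ± 0.5 °C. Fungi (C. albicans, A. niger) were grown on Czapek Dox medium at 28 ± 0.5 °C. Incubation was 48 h. The read-out was the diameter of the inhibition zone, averaged over three independent determinations.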

[2] = system: Escherichia coli; test: Antibacterial activity against Escherichia coli ATCC 25922 after 24 to 72 hrs by cup plate method
Method in brief: (§2)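 MIC by cup plate method on Mueller Hinton agar plates containing compound at 0 (control), 1, 2, 3, 5, 10, 15, 20, 30 or 40 µg/mL. Plates were prepared per NCCLS M7-A5 and incubated at 37 °C. They were examined after 24 h and, where necessary, incubated further for 72 h. The MIC was taken as the lowest concentration giving inhibition.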

[3] = system: Aspergillus niger; test: Antifungal activity against Aspergillus niger NCIM 545 after 48 hrs by agar cup plate method; method in brief: as §1
[4] = system: Candida albicans; test: Antifungal activity against Candida albicans MTCC 277 after 24 to 72 hrs by cup plate method; method in brief: as §2
[5] = system: Bacillus subtilis; test: Antibacterial activity against Bacillus subtilis NCIM 2250 after 24 to 72 hrs by cup plate method; method in brief: as §2
[6] = system: Aspergillus niger; test: Antifungal activity against Aspergillus niger NCIM 545 after 24 to 72 hrs by cup plate method; method in brief: as §2
[7] = system: Bacillus subtilis; test: Antibacterial activity against Bacillus subtilis NCIM 2250 after 48 hrs by agar cup plate method; method in brief: as §1
[8] = system: Escherichia coli; test: Antibacterial activity against Escherichia coli ATCC 25922 after 48 hrs by agar cup plate method; method in brief: as §1

Q: Which “diameter of the inhibition zone (DIZ)” value [1] does the source give for `Clc1nc2ccccc2cc1Cn1cc(-c2ccccc2)nn1` here?
A: Its value is 16 mm.

Q: And the MIC [2]?
A: Its MIC is 15 µg/mL (≈ 46.8 µM).

Q: And the “diameter of the inhibition zone (DIZ)” value [3]?
A: The value was 10 mm.

Q: What about the MIC [4] of the same molecule?
A: The MIC was 15 µg/mL (≈ 46.8 µM).

Q: What about the MIC [5] of the same molecule?
A: The MIC was 15 µg/mL (≈ 46.8 µM).

Q: What about the MIC [6] of the same molecule?
A: The MIC was 20 µg/mL (≈ 62.3 µM).

Q: And the “diameter of the inhibition zone (DIZ)” value [7]?
A: Its value is 13.5 mm.

Q: What about the “diameter of the inhibition zone (DIZ)” value [8] of the same molecule?
A: Its value is 12 mm.

Q: How did the “diameter of the inhibition zone (DIZ)” value [1] turn out when `Cc1ccc2nc(Cl)c(Cn3cc(-c4ccccc4)nn3)cc2c1` was run?
A: Its value is 14.7 mm.

Q: What about the MIC [2] of the same molecule?
A: Its MIC is 15 µg/mL (≈ 44.8 µM).

Q: What about the “diameter of the inhibition zone (DIZ)” value [3] of the same molecule?
A: The value was 16.1 mm.

Q: What about the MIC [4] of the same molecule?
A: Its MIC is 15 µg/mL (≈ 44.8 µM).

Q: And the MIC [5]?
A: Its MIC is 25 µg/mL (≈ 74.7 µM).

Q: What about the MIC [6] of the same molecule?
A: Its MIC is 10 µg/mL (≈ 29.9 µM).

Q: And the “diameter of the inhibition zone (DIZ)” value [7]?
A: Its value is 11.4 mm.

Q: And the “diameter of the inhibition zone (DIZ)” value [8]?
A: Its value is 14 mm.

Q: `CCc1cccc2cc(Cn3cc(-c4ccccc4)nn3)c(Cl)nc12` was tested. Which “diameter of the inhibition zone (DIZ)” value [1] did it give?
A: The value was 14 mm.

Q: What about the MIC [2] of the same molecule?
A: The MIC was 15 µg/mL (≈ 43 µM).

Q: What about the MIC [4] of the same molecule?
A: Its MIC is 15 µg/mL (≈ 43 µM).

Q: What about the MIC [5] of the same molecule?
A: The MIC was 10 µg/mL (≈ 28.7 µM).

Q: What about the “diameter of the inhibition zone (DIZ)” value [7] of the same molecule?
A: The value was 16.1 mm.

Q: And the “diameter of the inhibition zone (DIZ)” value [8]?
A: Its value is 15.9 mm.

Q: How did the “diameter of the inhibition zone (DIZ)” value [1] turn out when `Cc1ccc2cc(Cn3cc(-c4ccccc4)nn3)c(Cl)nc2c1` was run?
A: The value was 16.4 mm.

Q: What about the MIC [2] of the same molecule?
A: The MIC was 15 µg/mL (≈ 44.8 µM).

Q: And the MIC [4]?
A: Its MIC is 10 µg/mL (≈ 29.9 µM).

Q: What about the MIC [5] of the same molecule?
A: The MIC was 10 µg/mL (≈ 29.9 µM).

Q: And the “diameter of the inhibition zone (DIZ)” value [7]?
A: Its value is 16.6 mm.

Q: What about the “diameter of the inhibition zone (DIZ)” value [8] of the same molecule?
A: Its value is 14 mm.

Q: Which “diameter of the inhibition zone (DIZ)” value [1] does the source give for `Cc1cccc2cc(Cn3cc(-c4ccccc4)nn3)c(Cl)nc12` here?
A: The value was 13.4 mm.

Q: What about the MIC [2] of the same molecule?
A: Its MIC is 20 µg/mL (≈ 59.7 µM).

Q: And the “diameter of the inhibition zone (DIZ)” value [3]?
A: Its value is 12.7 mm.

Q: What about the MIC [4] of the same molecule?
A: Its MIC is 25 µg/mL (≈ 74.7 µM).

Q: And the MIC [5]?
A: Its MIC is 20 µg/mL (≈ 59.7 µM).

Q: What about the MIC [6] of the same molecule?
A: The MIC was 20 µg/mL (≈ 59.7 µM).

Q: What about the “diameter of the inhibition zone (DIZ)” value [7] of the same molecule?
A: Its value is 12 mm.

Q: What about the “diameter of the inhibition zone (DIZ)” value [8] of the same molecule?
A: The value was 12 mm.

Q: `COc1ccc2nc(Cl)c(Cn3cc(-c4ccccc4)nn3)cc2c1` was tested. Which “diameter of the inhibition zone (DIZ)” value [1] did it give?
A: Its value is 15.7 mm.

Q: And the “diameter of the inhibition zone (DIZ)” value [3]?
A: Its value is 16.3 mm.

Q: And the MIC [4]?
A: Its MIC is 15 µg/mL (≈ 42.8 µM).

Q: What about the MIC [5] of the same molecule?
A: The MIC was 10 µg/mL (≈ 28.5 µM).

Q: And the MIC [6]?
A: The MIC was 15 µg/mL (≈ 42.8 µM).

Q: What about the “diameter of the inhibition zone (DIZ)” value [7] of the same molecule?
A: The value was 16.7 mm.

Q: With `COc1ccc2cc(Cn3cc(-c4ccccc4)nn3)c(Cl)nc2c1` as the molecule, how does the “diameter of the inhibition zone (DIZ)” value [1] read?
A: Its value is 14 mm.

Q: What about the MIC [2] of the same molecule?
A: Its MIC is 10 µg/mL (≈ 28.5 µM).

Q: What about the MIC [4] of the same molecule?
A: Its MIC is 15 µg/mL (≈ 42.8 µM).

Q: And the MIC [5]?
A: Its MIC is 10 µg/mL (≈ 28.5 µM).

Q: What about the MIC [6] of the same molecule?
A: The MIC was 20 µg/mL (≈ 57 µM).

Q: And the “diameter of the inhibition zone (DIZ)” value [7]?
A: Its value is 16 mm.

Q: What about the “diameter of the inhibition zone (DIZ)” value [8] of the same molecule?
A: The value was 16.4 mm.

Q: Which results are given for `CCOc1ccc2nc(Cl)c(Cn3cc(-c4ccccc4)nn3)cc2c1`?
A: diameter of the inhibition zone (DIZ) [1]: 16.5 mm; diameter of the inhibition zone (DIZ) [3]: 12.8 mm; MIC [4]: 10 µg/mL (≈ 27.4 µM)

Q: For `COC1=CC(=O)C[C@@H](C)[C@]12Oc1c(Cl)c(OC)cc(OC)c1C2=O` [GRISEOFULVIN], which “diameter of the inhibition zone (DIZ)” value [1] is on record?
A: Its value is 16.9 mm.

Q: What about the “diameter of the inhibition zone (DIZ)” value [3] of the same molecule?
A: The value was 16.6 mm.

Q: And the MIC [4]?
A: The MIC was 5 µg/mL (≈ 14.2 µM).

Q: How did the MIC [2] turn out when `CN[C@@H]1[C@H](O[C@H]2[C@H](O[C@H]3[C@H](O)[C@@H](O)[C@H](N=C(N)N)[C@@H](O)[C@@H]3N=C(N)N)O[C@@H](C)[C@]2(O)C=O)O[C@@H](CO)[C@H](O)[C@H]1O` [STREPTOMYCIN] was run?
A: Its MIC is 5 µg/mL (≈ 8.6 µM).

Q: And the MIC [5]?
A: The MIC was 5 µg/mL (≈ 8.6 µM).

Q: And the MIC [6]?
A: Its MIC is 5 µg/mL (≈ 8.6 µM).

Q: What about the “diameter of the inhibition zone (DIZ)” value [7] of the same molecule?
A: Its value is 16.5 mm.

Q: What about the “diameter of the inhibition zone (DIZ)” value [8] of the same molecule?
A: Its value is 16.1 mm.

Reference: ChEMBL document CHEMBL1177890, “Synthesis and biological evaluation of new 2-chloro-3-((4-phenyl-1H-1,2,3-triazol-1-yl)methyl)quinoline derivatives via click chemistry approach” (2010)
